Data taken from ChEMBL document CHEMBL4613285 (ACS Med Chem Lett, 2020).
Active and inactive are the calls of the source. The rule behind the calls is not given here.

Tests used:
[1] = Drug concentration in CD-1 mouse brain at 3 mg/kg, iv measured at 8 mins; format: ADME, organism-based; details: read-out: Ct
Procedure, shortened: (§1)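 Male CD1 mice (n=2) dosed IV at 3 mg/kg; brain and plasma sampled at 8 and 60 min; values reported as mean ± standard error.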

[2] = Drug concentration in CD-1 mouse plasma at 3 mg/kg, iv measured at 8 mins; format: ADME, organism-based; procedure, shortened: as §1
Mus musculus = species on record: Mus musculus; test: Selectivity index, ratio of IC50 for HDAC1 in mouse N2A cells to IC50 for HDAC6 in mouse N2A cells; format: cell-based
[3] = Drug concentration in CD-1 mouse brain at 3 mg/kg, iv measured at 60 mins; format: ADME, organism-based; details: read-out: Ct; procedure, shortened: as §1
Histone deacetylase 1 = Histone deacetylase 1 (Mus musculus, UniProt O09106); test: Inhibition of HDAC1 in mouse N2A cells; format: cell-based
Chain of Histone deacetylase 1 (O09106 whole entry): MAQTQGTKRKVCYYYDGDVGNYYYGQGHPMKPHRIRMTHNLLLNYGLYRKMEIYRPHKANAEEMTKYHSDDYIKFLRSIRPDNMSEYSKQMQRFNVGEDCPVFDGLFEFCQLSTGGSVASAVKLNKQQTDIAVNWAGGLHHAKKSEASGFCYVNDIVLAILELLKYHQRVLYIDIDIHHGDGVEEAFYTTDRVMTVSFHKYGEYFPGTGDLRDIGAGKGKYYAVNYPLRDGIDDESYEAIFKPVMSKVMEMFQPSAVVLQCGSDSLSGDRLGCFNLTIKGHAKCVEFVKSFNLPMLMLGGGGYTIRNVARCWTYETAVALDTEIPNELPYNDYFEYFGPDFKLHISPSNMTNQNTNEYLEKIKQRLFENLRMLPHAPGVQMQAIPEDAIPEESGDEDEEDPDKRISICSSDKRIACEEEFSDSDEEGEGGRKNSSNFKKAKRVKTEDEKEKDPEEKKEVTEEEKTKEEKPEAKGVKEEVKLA

[4] = biological target: T1, Protein deacetylase HDAC6 (Mus musculus) (UniProt Q9Z2V5); test: In vivo inhibition of HDAC6 in C57BL/6 mouse cortex assessed as increase in alpha tubulin acetylation at 20 mg/kg, ip administered bid with interval of 4 hrs and measured after 1.5 hrs of last dosage by Western blot analysis; format: functional, organism-based
T1 sequence (whole entry): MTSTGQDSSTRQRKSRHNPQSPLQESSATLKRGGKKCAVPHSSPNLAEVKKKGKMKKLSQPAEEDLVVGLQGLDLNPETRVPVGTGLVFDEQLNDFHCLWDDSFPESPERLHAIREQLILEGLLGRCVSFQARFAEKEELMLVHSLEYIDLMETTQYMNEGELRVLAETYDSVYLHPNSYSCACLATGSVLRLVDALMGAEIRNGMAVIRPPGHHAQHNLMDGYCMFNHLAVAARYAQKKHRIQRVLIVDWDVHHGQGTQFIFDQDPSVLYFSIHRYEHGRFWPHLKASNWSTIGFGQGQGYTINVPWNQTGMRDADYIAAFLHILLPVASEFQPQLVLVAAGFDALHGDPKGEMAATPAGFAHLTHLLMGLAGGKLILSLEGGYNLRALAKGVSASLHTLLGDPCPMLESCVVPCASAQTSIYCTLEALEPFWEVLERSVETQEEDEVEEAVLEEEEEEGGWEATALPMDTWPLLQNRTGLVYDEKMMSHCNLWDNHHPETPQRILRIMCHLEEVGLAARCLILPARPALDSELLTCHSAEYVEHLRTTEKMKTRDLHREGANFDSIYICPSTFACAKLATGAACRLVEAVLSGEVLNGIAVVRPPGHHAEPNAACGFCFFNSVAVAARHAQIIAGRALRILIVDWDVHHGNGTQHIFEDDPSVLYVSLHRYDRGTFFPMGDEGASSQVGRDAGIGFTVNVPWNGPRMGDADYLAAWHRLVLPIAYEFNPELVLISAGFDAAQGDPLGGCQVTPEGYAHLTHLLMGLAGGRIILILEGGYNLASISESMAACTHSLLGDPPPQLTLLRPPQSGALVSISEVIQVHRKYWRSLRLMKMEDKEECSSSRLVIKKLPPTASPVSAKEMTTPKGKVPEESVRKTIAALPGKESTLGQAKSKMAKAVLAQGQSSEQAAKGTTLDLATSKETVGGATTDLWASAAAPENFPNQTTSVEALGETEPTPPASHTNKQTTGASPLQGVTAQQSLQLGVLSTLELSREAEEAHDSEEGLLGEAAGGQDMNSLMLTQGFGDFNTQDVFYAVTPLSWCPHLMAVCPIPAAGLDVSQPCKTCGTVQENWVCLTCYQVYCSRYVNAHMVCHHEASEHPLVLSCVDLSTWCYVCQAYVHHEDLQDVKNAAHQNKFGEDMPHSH
Procedure, shortened: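 Adult male C57BL/6 mice got two IP injections of 20 mg/kg, 4 h apart, and were killed 1.5 h after the second. Cortical homogenates were Western blotted (n = 3–4 per group) for acetylated α-tubulin/total tubulin densitometric ratio, normalized to vehicle-treated baseline (100%). Mean and standard deviation are reported; significance versus vehicle at p < 0.05 or p < 0.01.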

[5] = biological target: T2, Protein deacetylase HDAC6 (Mus musculus, UniProt Q9Z2V5); test: Inhibition of HDAC6 in mouse N2A cells assessed as increase in alpha tubulin acetylation; format: cell-based
T2 sequence (Q9Z2V5 whole entry): T1 sequence (whole entry)
Procedure, shortened: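 N2a cells; α-tubulin acetylation read out; 10-dose EC50 mode, singlet, 3-fold serial dilutions from 100 μM top concentration.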

[6] = Ratio of drug level in brain to plasma in CD-1 mouse at 3 mg/kg, iv measured after 60 mins; format: ADME, organism-based; details: brain and plasma, read-out: BPR; procedure, shortened: as §1
[7] = biological target: T2, Protein deacetylase HDAC6; test: Inhibition of HDAC6 in mouse N2A cells; format: cell-based
[8] = Ratio of drug level in brain to plasma in CD-1 mouse at 3 mg/kg, iv measured after 8 mins; format: ADME, organism-based; details: brain and plasma, read-out: BPR; procedure, shortened: as §1
[9] = Drug concentration in CD-1 mouse plasma at 3 mg/kg, iv measured at 60 mins; format: ADME, organism-based; procedure, shortened: as §1
MDR1 [10] = test: Efflux ratio of permeability in MDCK-MDR1 cells; format: ADME, cell-based, Canis lupus familiaris; details: dog
[11] = Initial plasma concentration in CD-1 mouse at 3 mg/kg, iv measured at 0 mins; format: ADME, organism-based
Procedure, shortened: (§2)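 Plasma PK in male CD1 mice (n=3, mean) after 3 mg/kg IV; vehicle 5% DMSO in 10% HP-β-CD in saline, pH adjusted with HCl; C0, C1h and Vss derived from plasma profile.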

[12] = Plasma concentration in CD-1 mouse at 30 mg/kg, po measured at 1 hr; format: ADME, organism-based
Procedure, shortened: (§3)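 Plasma PK in male CD1 mice (n=3, mean) after 30 mg/kg oral dosing; formulation 5% DMSO in 10% HP-β-CD in saline, pH adjusted with HCl; C0 and C1h from plasma profile.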

[13] = Half life in CD-1 mouse at 3 mg/kg, iv; format: ADME, organism-based; details: in vivo
[14] = Protein binding in mouse plasma; format: ADME, cell-free; details: read-out: PPB (converted)
[15] = Metabolic stability in mouse Hepatocyte assessed as half life; format: ADME, cell-based; details: hepatocytes
[16] = Metabolic stability in mouse liver microsomes assessed as half life; format: ADME, Microsome
[17] = Half life in CD-1 mouse at 30 mg/kg, po; format: ADME, organism-based; details: in vivo
MDR1 [18] = test: Efflux ratio of apparent permeability from basolateral to apical over apical to basolateral side in MDCK-MDR1 cells incubated for 2 hrs by LC-MS/MS analysis; details: dog
[19] = Ratio of drug level in brain to plasma in C57BL/6 mouse at 3 mg/kg, iv measured after 8 mins by LC-MS/MS analysis; details: brain and plasma
[20] = Volume of distribution at steady state in CD-1 mouse at 3 mg/kg, iv; format: ADME, organism-based; details: in vivo; procedure, shortened: as §2
[21] = Protein binding in mouse brain homogenate; format: ADME, tissue-based; details: read-out: PB (converted)
[22] = Protein binding in mouse plasma assessed as unbound fraction measured at 1 hr; format: ADME, cell-free
Procedure, shortened: (§4)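 Unbound plasma level derived from total concentrations predicted for 10 mg/kg IP using IV PK data, corrected by measured mouse plasma protein binding; given at initial point and 1 h.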

[23] = Plasma concentration in CD-1 mouse at 3 mg/kg, iv measured at 1 hr; format: ADME, organism-based; procedure, shortened: as §2
[24] = AUC in CD-1 mouse at 30 mg/kg, po; format: ADME, organism-based; details: in vivo
[25] = AUC in CD-1 mouse at 3 mg/kg, iv; format: ADME, organism-based; details: in vivo
[26] = Protein binding in mouse plasma assessed as unbound fraction measured at initial point; format: ADME, cell-free; procedure, shortened: as §4
[27] = Metabolic stability in mouse plasma assessed as half life; format: ADME, cell-free
[28] = Free drug concentration in mouse brain at 25 mg/kg measured at 8 mins; format: ADME, organism-based; details: in vivo
Procedure, shortened: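 Free brain exposure calculated for 25 mg/kg from brain PK at 8 min and brain homogenate binding.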

[29] = Initial plasma concentration in CD-1 mouse at 30 mg/kg, po measured at 0 mins; format: ADME, organism-based; details: read-out: C0; procedure, shortened: as §3
[30] = Oral bioavailability in CD-1 mouse at 30 mg/kg; format: ADME, organism-based; details: in vivo

SMILES | concentration at 8 min [1] [ng/g] | concentration at 8 min [2] [µg/mL] | Ratio IC50 (Mus musculus) | concentration at 1 h [3] [ng/g] | IC50 (Histone deacetylase 1) [µM] | Activity [4] | EC50 [5] [µM] | Kp at 1 h [6] | IC50 [7] [µM] | Kp at 8 min [8] | concentration at 1 h [9] [µg/mL] | efflux ratio (MDR1 [10]) | other results
O=C(NO)c1ccc(CN2CCc3ccc(F)cc32)cc1 | 944 | 0.152 | 571 | 7.6 | 5.54 | Active | 0.25 | 9.5 | 0.0097 | 6.21 | 0.0008 | 1.05 | 
O=C(NO)c1ccc(Cn2cccn2)cc1 | 354 | 0.345 | 150 | 30.5 | 6.86 | Active | 0.932 | 5.08 | 0.0455 | 1.03 | 0.006 | 0.51 | 
CN1CCc2c(c3ccccc3n2Cc2ccc(C(=O)NO)cc2)C1 [TUBASTATIN A] | 40.5 | 0.274 |  | 17.5 | 8.1 |  | 0.145 | 0.86 | 0.0044 | 0.15 | 0.0203 | 9.83 | C0 at 0 h [11]: 1.25 µg/mL; concentration at 1 h [12]: 0.0419 µg/mL; t1/2 [13]: 21 min; fraction unbound [14]: 0.34; half-life [15]: > 60 min; half-life [16]: > 60 min; half-life [17]: 51.6 min; efflux ratio at 2 h (MDR1 [18]): 9.83; Kp at 8 min [19]: 0.15; Vdss [20]: 4.14 L/kg; fraction unbound [21]: 0.094; Cp(f) [22]: 0.09 µM; concentration at 1 h [23]: 0.0297 µg/mL; AUC [24]: 0.134 µg·h/mL; AUC [25]: 0.227 µg·h/mL; C0(unbound) [26]: 3.77 µM; half-life [27]: 30 min; Drug uptake(free) [28]: 0.1 µM; concentration at 0 h [29]: 0.135 µg/mL; bioavailability [30]: 5.9%
